According to ChEMBL document CHEMBL1123345, “2-Alkyl-substituted 1,1-bis(4-acetoxyphenyl)-2-phenylethenes. Estrogen receptor affinity, estrogenic and antiestrogenic properties, and mammary tumor inhibiting activity” (1986):

Columns and labels:
[1] = target: T1, Estrogen receptor (Mus musculus) (UniProt O08537+P19785); assay: Estrogenic effect in uterotrophic assay in immature mice at 25 ug dose; format: functional
How it was run: (§1)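 Immature female NMRI mice (10–12 g, 20 days old, 10 per group) injected sc daily for 3 days with compound in olive oil (0.1 mL/mouse), dose per animal per day. Uteri removed 24 h after last dose, Bouin-fixed, dried, weighed. Effect = uterus dry weight (mg)/body weight (g) × 100. Activity = (E_T − E_V)/(E_S − E_V) × 100, with estrone 0.4 μg standard as 100%.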

[2] = system: Mus musculus; assay: In vivo inhibition of hormone-dependent MXT mammary tumor in mice; format: functional
How it was run: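 BDF1 mice bearing transplanted hormone-dependent MXT mammary tumor (line 3.2). From day 1 after transplantation, compounds given sc 3 times weekly in olive oil (0.1 mL/mouse) for 6 weeks, at doses equimolar to 3 × 8 mg/kg per week. Tumors excised, washed in 0.9% NaCl, blotted, weighed. T/C % = treated/solvent-control tumor weight × 100, mean of 10 animals. Mann–Whitney–Wilcoxon U test, α ≤ 0.05.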

[3] = target: T1, Estrogen receptor (Mus musculus); assay: Anti-estrogenic effect in uterotrophic assay in immature mice at 25 ug dose; format: functional
How it was run: (§2)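 Immature female NMRI mice (10–12 g, 20 days old, 10 per group) given test compound sc daily for 3 days in olive oil (0.1 mL/mouse), dose per animal per day, with estrone stimulating uterine growth. Uteri removed 24 h after last injection, Bouin-fixed, dried and weighed. Read-out is % inhibition of estrone-stimulated uterine growth.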

[4] = target: T1, Estrogen receptor (Mus musculus); assay: Anti-estrogenic effect in uterotrophic assay in immature mice at 5 ug dose; format: functional; how it was run: as §2
[5] = target: T1, Estrogen receptor (Mus musculus); assay: Estrogenic effect in uterotrophic assay in immature mice at 100 ug dose; format: functional; how it was run: as §1
[6] = target: T1, Estrogen receptor (Mus musculus); assay: In vivo inhibition of uterine growth in hormone-dependent MXT mammary tumor bearing mice; format: functional, organism-based
How it was run: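 MXT tumor-bearing BDF1 mice dosed sc 3 times weekly for 6 weeks in olive oil at doses equimolar to 3 × 8 mg/kg per week. Uterotrophic effect measured at end of therapy. T/C % = treated/solvent-control uterotrophic effect × 100, mean of 10 animals. U test (Wilcoxon, Mann, Whitney), α ≤ 0.05.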

[7] = target: T1, Estrogen receptor (Mus musculus); assay: Estrogenic effect in uterotrophic assay in immature mice at 5 ug dose; format: functional; how it was run: as §1
[8] = target: T1, Estrogen receptor (Mus musculus); assay: Anti-estrogenic effect in uterotrophic assay in immature mice at 1.0 ug dose; format: functional; how it was run: as §2
[9] = target: T1, Estrogen receptor (Mus musculus); assay: Estrogenic effect in uterotrophic assay in immature mice at 1 ug dose; format: functional; how it was run: as §1

T1 sequence (O08537 whole entry, looked up): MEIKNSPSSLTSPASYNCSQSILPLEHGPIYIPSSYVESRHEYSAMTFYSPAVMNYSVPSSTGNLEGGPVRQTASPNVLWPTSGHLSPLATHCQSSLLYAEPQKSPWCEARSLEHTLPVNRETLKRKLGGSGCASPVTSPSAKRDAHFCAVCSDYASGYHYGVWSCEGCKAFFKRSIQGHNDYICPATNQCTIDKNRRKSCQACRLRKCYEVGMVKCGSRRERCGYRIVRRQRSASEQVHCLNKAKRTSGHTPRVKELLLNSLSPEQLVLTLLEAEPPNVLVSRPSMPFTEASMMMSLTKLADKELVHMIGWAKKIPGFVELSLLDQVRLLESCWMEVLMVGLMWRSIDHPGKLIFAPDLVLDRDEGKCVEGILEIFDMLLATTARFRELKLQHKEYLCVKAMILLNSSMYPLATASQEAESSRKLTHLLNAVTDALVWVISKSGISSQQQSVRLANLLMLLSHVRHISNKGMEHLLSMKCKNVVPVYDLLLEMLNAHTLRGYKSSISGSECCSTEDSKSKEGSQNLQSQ
T1 sequence (P19785 whole entry, looked up): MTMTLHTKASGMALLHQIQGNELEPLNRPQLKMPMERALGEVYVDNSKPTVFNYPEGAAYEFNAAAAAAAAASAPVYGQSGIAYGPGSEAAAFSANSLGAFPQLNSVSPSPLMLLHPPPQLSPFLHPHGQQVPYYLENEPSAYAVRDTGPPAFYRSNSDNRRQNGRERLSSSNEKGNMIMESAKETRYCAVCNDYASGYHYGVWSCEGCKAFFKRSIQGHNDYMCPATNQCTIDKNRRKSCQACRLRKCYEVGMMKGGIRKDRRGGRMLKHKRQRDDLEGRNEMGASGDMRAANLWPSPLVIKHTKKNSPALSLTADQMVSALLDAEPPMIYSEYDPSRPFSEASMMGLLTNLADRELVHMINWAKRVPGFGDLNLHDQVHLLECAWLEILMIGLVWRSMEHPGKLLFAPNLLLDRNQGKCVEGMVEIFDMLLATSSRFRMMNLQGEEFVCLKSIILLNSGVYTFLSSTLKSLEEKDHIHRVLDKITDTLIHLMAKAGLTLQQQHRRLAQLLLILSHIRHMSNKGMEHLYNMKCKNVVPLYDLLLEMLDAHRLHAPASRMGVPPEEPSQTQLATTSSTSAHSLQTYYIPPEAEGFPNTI

Row | Structure (SMILES) | Activity [1] | inhibition [3] [%] | inhibition [4] [%] | Activity [5] | T/C [6] [%] | Activity [7] | inhibition [8] [%] | Activity [9] | T/C [2] [%]
1 | CC(=O)Oc1ccc(C(=Cc2ccccc2)c2ccc(OC(C)=O)cc2)cc1 | 99 |  | 0 | 116 | 54.8 | 13 | 26 | 11 | 64.3
2 | CCCC(=C(c1ccc(OC(C)=O)cc1)c1ccc(OC(C)=O)cc1)c1ccccc1 | 90 |  | 0 | 114 | 93.3 | 42 | 19 | 31 | 61.1
3 | CCC(c1ccccc1)C(c1ccc(OC(C)=O)cc1)c1ccc(OC(C)=O)cc1 (stereo not drawn) | 79 |  | 0 | 83 | 73.7 | 42 | 27 | 17 | 69.1
4 | CC/C(=C(\c1ccccc1)c1ccc(OCCN(C)C)cc1)c1ccccc1 [TAMOXIFEN] |  |  |  |  |  |  |  |  | 9.8

Further lines, with some results ahead:

Row | Activity [1] | inhibition [3] [%] | inhibition [4] [%] | Activity [5] | T/C [6] [%] | Activity [7] | inhibition [8] [%] | Activity [9] | Structure (SMILES) | T/C [2] [%]
5 | 33 | 0 | 5 | 60 | 77.9 | 2 | 23 | 2 | CCC1(c2ccccc2)OC1(c1ccc(OC(C)=O)cc1)c1ccc(OC(C)=O)cc1 (stereo not drawn) | 78.9
6 | 108 |  |  | 86 | 128 | 140 | 0 | 62 | CC(=O)Oc1ccc(C(=C(CC(F)(F)F)c2ccccc2)c2ccc(OC(C)=O)cc2)cc1 | 43.1
7 | 83 |  |  | 78 | 120 | 108 |  | 125 | CC(=O)Oc1ccc(C(=C(C)c2ccccc2)c2ccc(OC(C)=O)cc2)cc1 | 0.3
8 | 100 |  | 0 | 117 | 128 | 87 | 0 | 60 | CC(=O)Oc1ccc(C(=C(c2ccccc2)C(C)C)c2ccc(OC(C)=O)cc2)cc1 | 0.2
9 | 98 |  | 0 | 107 | 124 | 72 | 0 | 37 | CCC(=C(c1ccc(OC(C)=O)cc1)c1ccc(OC(C)=O)cc1)c1ccccc1 | 0.4
